Reference: ChEMBL document CHEMBL1122306, “2-(Hydroxyphenyl)indoles: a new class of mammary tumor inhibiting compounds” (1983)
“And” between values parts separate entries of the source, which are not always exact repeats. Equal entries are not always repeated.

Experiments:
[1] = biological target: T1, Estrogen receptor (Mus musculus) (UniProt O08537+P19785); experiment: Percent inhibition in anti-uterotrophic assay in mice at 5 ug; format: functional
Procedure, shortened: (§1)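 Mice dosed sc on 3 consecutive days (dose per animal), together with […] estrone per animal per day. Uterus dry weight (mg)/body weight (g) × 100 was taken 24 h after the last injection, as mean ± SD of 10 animals. Significance by Wilcoxon–Mann–Whitney U test.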

[2] = biological target: T1, Estrogen receptor (Mus musculus); experiment: Anti-estrogenic activity in mouse uterotrophic assay at 0.04 ug as uterus dry weight (mg)/body weight (g) *100; format: functional, tissue-based; conditions: in the assay text read “at 1 ug” for “at 0.04 ug”; procedure, shortened: as §1
[3] = tested on: Rattus norvegicus; experiment: Partial remission in DMBA-induced hormone dependent mammary carcinoma tumor bearing rats at 2 mg/kg in 9 animals; format: functional
Procedure, shortened: (§2)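 Sprague-Dawley rats bearing established DMBA-induced mammary carcinomas that arose 5–10 weeks after DMBA. Dosed sc as one daily dose Monday to Thursday and a double dose on Friday. Controls got vehicle alone. Tumor area was followed over treatment.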

[4] = tested on: Rattus norvegicus; experiment: New tumor development in DMBA-induced hormone dependent mammary carcinoma in rats at 2 mg/kg; format: functional; procedure, shortened: as §2
[5] = tested on: Rattus norvegicus; experiment: Percent complete remission of DMBA-induced hormone dependent mammary carcinoma in rats at 2 mg/kg in 9 animals; format: functional; procedure, shortened: as §2
[6] = tested on: Rattus norvegicus; experiment: New tumor development in DMBA-induced hormone dependent mammary carcinoma in rats at 6 mg/kg; format: functional; procedure, shortened: as §2
[7] = tested on: Rattus norvegicus; experiment: Initial DMBA-induced hormone dependent mammary carcinoma tumors in rats at 6 mg/kg; format: functional; procedure, shortened: as §2
[8] = biological target: T1, Estrogen receptor (Mus musculus); experiment: Anti-estrogenic activity in mouse uterotrophic assay at 5 ug as uterus dry weight (mg)/body weight (g) *100; format: functional, tissue-based; procedure, shortened: as §1
[9] = biological target: T1, Estrogen receptor (Mus musculus); experiment: Percent inhibition in anti-uterotrophic assay in mice at 25 ug; format: functional; procedure, shortened: as §1
[10] = tested on: MDA-MB-231; experiment: (§3) Inhibition of [3H]thymidine incorporation into hormone independent MDA-MB 231 human breast cancer cells at 2x10E-6M; format: functional
Procedure, shortened: (§4)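 MDA-MB 231 cells grown in McCoy 5a with 10% newborn calf serum and gentamycin. Replicate plates were switched to 5% serum 1 h before the run. Compounds were added in Me2SO (final 0.1%). Read-out was [3H]thymidine incorporation into TCA-precipitable material.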

[11] = tested on: MDA-MB-231; experiment: Inhibition of [3H]thymidine incorporation into hormone independent MDA-MB 231 human breast cancer cells at 1x10E-5 M; format: functional; procedure, shortened: as §4
[12] = tested on: Rattus norvegicus; experiment: Initial DMBA-induced hormone dependent mammary carcinoma tumors in rats at 2 mg/kg; format: functional; procedure, shortened: as §2
[13] = tested on: MDA-MB-231; experiment: (§5) Inhibition of [3H]thymidine incorporation into hormone independent MDA-MB 231 human breast cancer cells at 1x10E-6M; format: functional; procedure, shortened: as §4
[14] = tested on: MDA-MB-231; experiment: Inhibition of [3H]-thymidine incorporation into hormone independent MDA-MB 231 human breast cancer cells at 5x10E-6M; format: functional; procedure, shortened: as §4
[15] = biological target: T1, Estrogen receptor (Mus musculus); experiment: Estrogenic activity in mouse uterotrophic assay at 25 ug as uterus dry weight (mg)/body weight (g) *100; format: functional, tissue-based
Procedure, shortened: (§6)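 Mouse uterotrophic test with the compound alone given sc on 3 consecutive days (dose per animal). Uterus dry weight (mg)/body weight (g) × 100 was measured 24 h after the last injection, as mean ± SD of 10 animals. Significance by Wilcoxon–Mann–Whitney U test.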

[16] = biological target: T1, Estrogen receptor (Mus musculus); experiment: Estrogenic activity in mouse uterotrophic assay at 0.04 ug as uterus dry weight (mg)/body weight (g) *100; format: functional, tissue-based; procedure, shortened: as §6
[17] = biological target: T1, Estrogen receptor (Mus musculus); experiment: Estrogenic activity in mouse uterotrophic assay at 0.2 ug as uterus dry weight (mg)/body weight (g) *100; format: functional, tissue-based; procedure, shortened: as §6
[18] = biological target: T1, Estrogen receptor (Mus musculus); experiment: Estrogenic activity in mouse uterotrophic assay at 125 ug as uterus dry weight (mg)/body weight (g) *100; format: functional, tissue-based; procedure, shortened: as §6
[19] = tested on: MDA-MB-231; experiment: as §3; format: functional; procedure, shortened: as §4; remark: listed apart in the source
[20] = biological target: T1, Estrogen receptor (Mus musculus); experiment: Percent inhibition in anti-uterotrophic assay in mice at 0.2 ug; format: functional; conditions: in the assay text read “at 5 ug” for “at 0.2 ug”; procedure, shortened: as §1
[21] = tested on: MDA-MB-231; experiment: Inhibition of [3H]thymidine incorporation into hormone independent MDA-MB 231 human breast cancer cells at 1*10^-5 M; format: functional; procedure, shortened: as §4
[22] = tested on: MDA-MB-231; experiment: as §5; format: functional; procedure, shortened: as §4; remark: listed apart in the source
[23] = tested on: Rattus norvegicus; experiment: New tumor development in DMBA-induced hormone dependent mammary carcinoma in rats at 18 mg/kg; format: functional; procedure, shortened: as §2
[24] = tested on: MDA-MB-231; experiment: Growth inhibition of hormone independent MDA-MB 231 human breast cancer cells at 1x10E-5 M
[25] = tested on: Rattus norvegicus; experiment: Change in body weight of DMBA-induced hormone dependent mammary carcinoma tumor bearing rats at 2 mg/kg after 7 day therapy in 9 animals; format: functional
[26] = biological target: T1, Estrogen receptor (Mus musculus); experiment: Percent inhibition in anti-uterotrophic assay in mice at 0.04 ug; format: functional; conditions: in the assay text read “at 1 ug” for “at 0.04 ug”; procedure, shortened: as §1
[27] = biological target: T1, Estrogen receptor (Mus musculus); experiment: Anti-estrogenic activity in mouse uterotrophic assay at 0.2 ug as uterus dry weight (mg)/body weight (g) *100; format: functional, tissue-based; conditions: in the assay text read “at 5 ug” for “at 0.2 ug”; procedure, shortened: as §1
[28] = biological target: T1, Estrogen receptor (Mus musculus); experiment: Estrogenic activity in mouse uterotrophic assay at 1 ug as uterus dry weight (mg)/body weight (g) *100; format: functional, tissue-based; procedure, shortened: as §6
[29] = biological target: T1, Estrogen receptor (Mus musculus); experiment: Estrogenic activity in mouse uterotrophic assay at 5 ug as uterus dry weight (mg)/body weight (g) *100; format: functional, tissue-based; procedure, shortened: as §6
[30] = tested on: Rattus norvegicus; experiment: Initial DMBA-induced hormone dependent mammary carcinoma tumors in rats at 18 mg/kg; format: functional; procedure, shortened: as §2
[31] = tested on: Rattus norvegicus; experiment: Progressive DMBA-induced hormone dependent mammary carcinoma tumors in rats at 2 mg/kg in 9 animals; format: functional; procedure, shortened: as §2
[32] = biological target: T1, Estrogen receptor (Mus musculus); experiment: Anti-estrogenic activity in mouse uterotrophic assay at 25 ug as uterus dry weight (mg)/body weight (g) *100; format: functional, tissue-based; procedure, shortened: as §1
[33] = biological target: T1, Estrogen receptor (Mus musculus); experiment: Percent inhibition in anti-uterotrophic assay in mice at 1 ug; format: functional; procedure, shortened: as §1
[34] = tested on: MDA-MB-231; experiment: Inhibition of [3H]thymidine incorporation into hormone independent MDA-MB 231 human breast cancer cells at 5x10E-6M; format: functional; procedure, shortened: as §4
[35] = biological target: T1, Estrogen receptor (Mus musculus); experiment: Anti-estrogenic activity in mouse uterotrophic assay at 1 ug as uterus dry weight (mg)/body weight (g) *100; format: functional, tissue-based; procedure, shortened: as §1
[36] = tested on: MDA-MB-231; experiment: Growth inhibition of hormone independent MDA-MB 231 human breast cancer cells at 5x10E-6M
[37] = tested on: Rattus norvegicus; experiment: Change in tumor area DMBA-induced hormone dependent mammary carcinoma tumor bearing rats at 2 mg/kg after 28 day therapy in 9 animals
[38] = tested on: Rattus norvegicus; experiment: Static unchanged DMBA-induced hormone dependent mammary carcinoma tumors in rats at 2 mg/kg in 9 animals; format: functional; procedure, shortened: as §2
[39] = biological target: T1, Estrogen receptor (Mus musculus); experiment: Anti-estrogenic activity in mouse uterotrophic assay at 625 ug as uterus dry weight (mg)/body weight (g) *100; format: functional, tissue-based; procedure, shortened: as §1
[40] = biological target: T1, Estrogen receptor (Mus musculus); experiment: Percent inhibition in anti-uterotrophic assay in mice at 125 ug; format: functional; procedure, shortened: as §1
[41] = biological target: T1, Estrogen receptor (Mus musculus); experiment: Estrogenic activity in mouse uterotrophic assay at 625 ug as uterus dry weight (mg)/body weight (g) *100; format: functional, tissue-based; procedure, shortened: as §6
[42] = tested on: Rattus norvegicus; experiment: Change in tumor area DMBA-induced hormone dependent mammary carcinoma tumor bearing rats at 2 mg/kg after 7 day therapy in 9 animals; format: functional; conditions: in the assay text read “28 day” for “7 day”; procedure, shortened: as §2
[43] = biological target: T1, Estrogen receptor (Mus musculus); experiment: Percent inhibition in anti-uterotrophic assay in mice at 625 ug; format: functional; procedure, shortened: as §1
[44] = biological target: T1, Estrogen receptor (Mus musculus); experiment: Anti-estrogenic activity in mouse uterotrophic assay at 125 ug as uterus dry weight (mg)/body weight (g) *100; format: functional, tissue-based; procedure, shortened: as §1

T1 sequence (O08537 whole entry, looked up): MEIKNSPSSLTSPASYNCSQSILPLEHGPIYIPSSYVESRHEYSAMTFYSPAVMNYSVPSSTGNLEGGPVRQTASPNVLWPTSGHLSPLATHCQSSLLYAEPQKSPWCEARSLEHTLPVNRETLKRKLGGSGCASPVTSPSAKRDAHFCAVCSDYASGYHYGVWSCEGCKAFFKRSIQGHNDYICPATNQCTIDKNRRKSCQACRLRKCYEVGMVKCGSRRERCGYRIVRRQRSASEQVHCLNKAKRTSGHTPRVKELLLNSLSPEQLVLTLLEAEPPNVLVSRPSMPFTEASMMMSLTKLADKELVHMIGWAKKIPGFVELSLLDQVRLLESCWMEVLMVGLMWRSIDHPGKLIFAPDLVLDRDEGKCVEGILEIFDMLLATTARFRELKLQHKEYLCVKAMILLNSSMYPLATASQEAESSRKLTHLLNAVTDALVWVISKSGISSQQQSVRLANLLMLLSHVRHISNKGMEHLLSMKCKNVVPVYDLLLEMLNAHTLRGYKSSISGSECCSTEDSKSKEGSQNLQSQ
T1 sequence (P19785 whole entry, looked up): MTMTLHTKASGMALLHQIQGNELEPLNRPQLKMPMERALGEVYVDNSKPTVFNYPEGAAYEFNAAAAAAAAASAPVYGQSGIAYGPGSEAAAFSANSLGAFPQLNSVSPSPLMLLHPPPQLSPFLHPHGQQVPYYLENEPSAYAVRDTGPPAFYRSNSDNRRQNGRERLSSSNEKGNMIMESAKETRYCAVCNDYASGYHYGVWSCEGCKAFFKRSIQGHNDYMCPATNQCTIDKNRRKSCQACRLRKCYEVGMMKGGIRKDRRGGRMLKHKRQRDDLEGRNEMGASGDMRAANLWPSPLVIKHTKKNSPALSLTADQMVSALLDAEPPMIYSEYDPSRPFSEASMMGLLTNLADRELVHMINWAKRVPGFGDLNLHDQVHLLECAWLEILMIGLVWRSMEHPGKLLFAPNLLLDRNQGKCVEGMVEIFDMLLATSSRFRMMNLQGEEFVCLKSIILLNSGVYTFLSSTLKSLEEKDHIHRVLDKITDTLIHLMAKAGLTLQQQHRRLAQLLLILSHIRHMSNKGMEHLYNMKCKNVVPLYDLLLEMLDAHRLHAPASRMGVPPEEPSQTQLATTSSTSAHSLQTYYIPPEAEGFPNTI

In the case of `CCn1c(-c2c(Cl)cc(O)cc2Cl)cc2c(Cl)cc(O)cc21`, the inhibition [1] is reported as 2%, the Effect [2] is reported as 48.7 and the Partial remission ([3]; 2 mg/kg) is reported as 14% and 15% and 24%. For the same compound, the New tumors [4] was 15, the Complete remission ([5]; 2 mg/kg) was 43% and 62% and 56% and the New tumors [6] was 4. It also gave a No. of tumors [7] of 22, an Effect [8] of 46.3 and an inhibition [9] of 25%. For the same compound, the T/C [10] was 88%, the Cell no./dish x10E3 [11] was 6.6 cpm/dish x10E3 and the “Cell no./dish x10E5” value [11] was 2.71. The No. of tumors [12] was 22, the T/C [13] was 98% and the “Cell no./dish x10E5” value [14] was 5.44. For the same compound, the Effect [15] was 45.8, the Effect [16] was 19.8 and the Effect [17] was 21.7. For the same compound, the Effect [18] was 40.6, the Cell no./dish x10E3 [19] was 36.2 cpm/dish x10E3 and the “Cell no./dish x10E5” value [19] was 9.38. It also gave a T/C [19] of 88%, an inhibition [20] of 2% and a T/C [21] of 16%. The Cell no./dish x10E3 [22] was 40.2 cpm/dish x10E3, the “Cell no./dish x10E5” value [22] was 11.35 and the T/C [22] was 106%. The New tumors [23] was 5, the T/C [24] was 25% and the Change ([25]; 2 mg/kg) was 2% and 1% and 0%. For the same compound, the inhibition [26] was -7%, the Effect [27] was 46.3 and the Effect [28] was 21.5. The Effect [29] was 22.2, the No. of tumors [30] was 20 and the Progressive tumors ([31]; 2 mg/kg) was 24% and 15% and 16%. For the same compound, the Effect [32] was 39.3, the inhibition [33] was -7% and the T/C [34] was 14%. It also gave a [3H]thymidine incorporation [34] of 5.8 cpm/dish x10E3, an Effect [35] of 48.7 and a T/C [36] of 51%.

`CCCn1c(-c2c(Cl)cc(O)cc2Cl)cc2c(Cl)cc(O)cc21` was tested, and the Partial remission [3] was 19%, the Complete remission [5] was 8% and the New tumors [6] was 9. The No. of tumors [7] was 17, the Change [37] was 57% and the Change [25] was 0%. For the same compound, the Static remission [38] was 50% and the Progressive tumors [31] was 23%.

`Cn1c(-c2c(Cl)cc(O)cc2Cl)cc2c(Cl)cc(O)cc21` showed an Effect [39] of 39.6, an inhibition [1] of 5% and an inhibition [40] of 30%. For the same compound, the Partial remission [3] was 28%, the Complete remission [5] was 19% and the New tumors [6] was 24. It also gave a No. of tumors [7] of 19, an Effect [8] of 45.4 and an inhibition [9] of 14%. The Effect [41] was 40.1, the Cell no./dish x10E3 [11] was 2.2 cpm/dish x10E3 and the “Cell no./dish x10E5” value [11] was 4.12. The Change [42] was 24%, the T/C [13] was 88% and the Effect [15] was 26. The Effect [18] was 34.4, the T/C [21] was 5% and the Cell no./dish x10E3 [22] was 36.4 cpm/dish x10E3. The “Cell no./dish x10E5” value [22] was 10.12, the T/C [22] was 95% and the T/C [24] was 38%. It also gave a Change [25] of -2%, a Static remission [38] of 25% and an Effect [28] of 16. It also gave an inhibition [43] of 24%, an Effect [29] of 18.2 and a Progressive tumors [31] of 28%. The Effect [44] was 37.7, the Effect [32] was 42.7 and the inhibition [33] was -6%. For the same compound, the Effect [35] was 48.5.
